Measured values published in ChEMBL document CHEMBL2146394, “Design and synthesis of pyrrolo[3,2-d]pyrimidine HER2/EGFR dual inhibitors: improvement of the physicochemical and pharmacokinetic profiles for potent in vivo anti-tumor efficacy” (Bioorg Med Chem, 2012).

Assays:
[1] = Apparent permeability across apical to basolateral side in human Caco2 cells at 10 umol/L; type: ADME, cell-based; details: Caco-2
Summary of the method: (§1)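 Confluent Caco-2 monolayers on collagen-coated polycarbonate Transwell membranes. HBSS with 10 mmol/L HEPES, 15 mmol/L glucose and 1% BSA, pH 7.3–7.5. Compound dosed at 10 µmol/L apically (A→B) or basolaterally (B→A), 37 °C, 5% CO₂. Receivers sampled at 1 and 2 h; LC/MS/MS. Papp from receiver concentration slope; duplicates.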

[2] = Metabolic stability in human hepatic microsomes at 1 umol/L after 20 mins; type: ADME; details: liver microsomes, read-out: Stability
Summary of the method: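 Human liver microsomes (0.2 mg/mL protein) with 1 µmol/L compound in 50 mmol/L phosphate pH 7.4 plus an NADPH-generating system (glucose-6-phosphate, β-NADP⁺, G6PDH, MgCl₂). Incubated at 37 °C for 0 and 20 min, stopped with acetonitrile, duplicates. Remaining compound measured by HPLC with photodiode array detection.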

BT-474 [3] = experiment: Antitumor activity against human BT474 cells xenografted in BALB/c nu/nu mouse at 100 mg/kg, po bid administered 14 days measured on day 31 relative to control; type: functional
Summary of the method: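 BT-474 xenografts: 1×10⁷ cells in Matrigel implanted subcutaneously into the right flank of female BALB/c nu/nu mice. Estradiol dipropionate 0.25 mg given intramuscularly on days 0 and 7. Tumours of 200–300 mm³ used. Dosing 100 mg/kg orally bid in 0.5% methylcellulose for 14 days. Volume a×b²/2 by calipers. T/C (%) compared at day 31.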

BT-474 [4] = experiment: Growth inhibition of HER2 over-expressing human BT474 cells after 5 days; type: functional; details: BT-474, 120 h
Summary of the method: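 BT-474 cells kept in RPMI 1640 with 10% heat-inactivated FBS. Seeded at 3×10⁴ cells/well and allowed to attach overnight. Treated continuously with compound for 5 days. Live cells counted with a particle analyzer; GI₅₀ derived.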

[5] = Metabolic stability in mouse hepatic microsomes at 1 umol/L after 20 mins; type: ADME; details: liver microsomes, read-out: Stability
[6] = target: Epidermal growth factor receptor (Homo sapiens, UniProt P00533); experiment: Inhibition of human N-terminal DYKDDDD tagged EGFR cytoplasmic domain amino acid 669 to 1210 expressed in baculovirus after 5 mins by scintillation counter
Epidermal growth factor receptor, sequence (P00533 whole entry, the tested form may be a part): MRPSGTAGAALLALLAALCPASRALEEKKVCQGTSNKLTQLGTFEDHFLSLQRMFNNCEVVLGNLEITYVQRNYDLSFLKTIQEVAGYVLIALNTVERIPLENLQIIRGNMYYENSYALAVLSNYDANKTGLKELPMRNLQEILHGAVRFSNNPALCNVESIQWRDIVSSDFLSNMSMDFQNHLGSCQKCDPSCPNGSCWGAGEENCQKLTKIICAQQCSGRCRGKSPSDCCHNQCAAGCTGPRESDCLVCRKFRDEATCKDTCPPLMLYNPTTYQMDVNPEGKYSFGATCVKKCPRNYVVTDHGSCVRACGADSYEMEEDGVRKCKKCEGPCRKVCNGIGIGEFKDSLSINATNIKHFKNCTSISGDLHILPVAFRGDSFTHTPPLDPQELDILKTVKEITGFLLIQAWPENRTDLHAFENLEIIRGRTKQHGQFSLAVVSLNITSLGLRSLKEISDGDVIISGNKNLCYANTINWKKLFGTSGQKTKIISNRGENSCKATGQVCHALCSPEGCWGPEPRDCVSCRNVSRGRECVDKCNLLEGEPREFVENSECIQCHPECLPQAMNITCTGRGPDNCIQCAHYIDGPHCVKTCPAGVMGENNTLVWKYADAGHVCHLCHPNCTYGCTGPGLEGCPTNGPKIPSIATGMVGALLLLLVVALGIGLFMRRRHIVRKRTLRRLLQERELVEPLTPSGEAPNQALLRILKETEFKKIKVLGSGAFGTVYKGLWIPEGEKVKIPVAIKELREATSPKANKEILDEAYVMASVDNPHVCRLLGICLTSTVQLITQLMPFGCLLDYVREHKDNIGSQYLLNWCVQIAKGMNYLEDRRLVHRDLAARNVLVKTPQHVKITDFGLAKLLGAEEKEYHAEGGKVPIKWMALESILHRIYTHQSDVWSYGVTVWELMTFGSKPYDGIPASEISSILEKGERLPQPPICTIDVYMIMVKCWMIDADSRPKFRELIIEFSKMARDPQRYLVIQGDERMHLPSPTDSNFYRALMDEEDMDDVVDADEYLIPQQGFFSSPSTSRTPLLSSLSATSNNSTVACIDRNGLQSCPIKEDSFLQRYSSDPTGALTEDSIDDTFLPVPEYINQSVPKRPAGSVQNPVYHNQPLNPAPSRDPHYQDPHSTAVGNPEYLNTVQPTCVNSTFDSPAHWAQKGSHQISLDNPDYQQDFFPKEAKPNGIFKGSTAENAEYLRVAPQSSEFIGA

[7] = target: Receptor tyrosine-protein kinase erbB-2 (Homo sapiens, UniProt P04626); experiment: Inhibition of human N-terminal DYKDDDD tagged HER2 cytoplasmic domain amino acid 676 to 1255 expressed in baculovirus after 5 mins by scintillation counter
Receptor tyrosine-protein kinase erbB-2, sequence (P04626 whole entry, the tested form may be a part): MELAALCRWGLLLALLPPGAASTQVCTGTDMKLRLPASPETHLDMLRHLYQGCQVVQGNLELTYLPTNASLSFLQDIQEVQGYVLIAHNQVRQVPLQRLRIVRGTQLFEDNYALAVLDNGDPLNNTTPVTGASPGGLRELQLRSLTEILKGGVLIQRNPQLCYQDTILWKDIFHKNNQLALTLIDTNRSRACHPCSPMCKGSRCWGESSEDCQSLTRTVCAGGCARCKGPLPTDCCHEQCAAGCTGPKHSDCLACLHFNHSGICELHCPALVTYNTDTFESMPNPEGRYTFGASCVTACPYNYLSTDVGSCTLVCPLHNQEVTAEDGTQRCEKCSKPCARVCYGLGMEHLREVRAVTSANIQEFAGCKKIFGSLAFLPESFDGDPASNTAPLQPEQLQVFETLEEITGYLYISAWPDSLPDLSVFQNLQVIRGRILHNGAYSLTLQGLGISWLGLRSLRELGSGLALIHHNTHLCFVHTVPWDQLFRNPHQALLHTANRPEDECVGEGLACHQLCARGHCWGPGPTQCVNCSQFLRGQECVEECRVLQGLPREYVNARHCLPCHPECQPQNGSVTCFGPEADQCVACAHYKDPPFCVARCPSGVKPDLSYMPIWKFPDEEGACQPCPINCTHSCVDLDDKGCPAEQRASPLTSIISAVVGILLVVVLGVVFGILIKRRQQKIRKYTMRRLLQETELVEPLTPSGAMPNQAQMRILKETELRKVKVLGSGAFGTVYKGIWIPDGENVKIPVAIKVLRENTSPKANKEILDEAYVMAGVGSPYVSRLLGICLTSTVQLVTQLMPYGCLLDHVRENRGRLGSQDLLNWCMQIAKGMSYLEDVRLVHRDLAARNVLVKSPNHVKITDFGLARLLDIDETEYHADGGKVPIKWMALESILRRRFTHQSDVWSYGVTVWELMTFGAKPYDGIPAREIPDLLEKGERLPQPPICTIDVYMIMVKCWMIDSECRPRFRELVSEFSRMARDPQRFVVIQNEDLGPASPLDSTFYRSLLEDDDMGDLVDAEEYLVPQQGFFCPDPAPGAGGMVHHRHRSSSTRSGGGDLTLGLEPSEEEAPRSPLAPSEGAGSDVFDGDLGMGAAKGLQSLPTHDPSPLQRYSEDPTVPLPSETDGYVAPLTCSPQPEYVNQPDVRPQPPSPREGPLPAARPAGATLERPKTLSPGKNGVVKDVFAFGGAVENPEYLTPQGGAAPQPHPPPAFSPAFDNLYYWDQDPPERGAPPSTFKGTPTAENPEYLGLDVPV
Summary of the method: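 FLAG-purified HER2 cytoplasmic domain in 50 mmol/L Tris-HCl pH 7.5, 5 mmol/L MnCl₂, 0.01% Tween-20, 2 mmol/L DTT, with poly-Glu-Tyr (4:1) and [γ-³²P]ATP. Compound and enzyme preincubated 5 min at room temperature; reaction started with ATP, 10 min at room temperature. Stopped with 10% TCA, filter-harvested, washed with 3% phosphoric acid, scintillation counted.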

[8] = Apparent permeability across basolateral to apical side in human Caco2 cells at 10 umol/L; type: ADME, cell-based; details: Caco-2; summary of the method: as §1

CS(=O)(=O)CC(=O)NCCn1ccc2ncnc(Nc3ccc(Oc4cccc(C(F)(F)F)c4)c(Cl)c3)c21
Papp A→B at 10 µM [1]: 0.52 ×10⁻⁶ cm/s
microsomal CLint at 1 µM [2]: 18 µL/min/mg
T/C (BT-474 [3]): 80%
GI50 (BT-474 [4]): 5.2 nM
microsomal CLint at 1 µM [5]: 11 µL/min/mg
IC50 [6]: 15 nM
IC50 [7]: 6.3 nM
Papp B→A at 10 µM [8]: 8.29 ×10⁻⁶ cm/s

CCS(=O)(=O)CC(=O)NCCn1ccc2ncnc(Nc3ccc(Oc4cccc(C(F)(F)F)c4)c(Cl)c3)c21
microsomal CLint at 1 µM [2]: 26 µL/min/mg
GI50 (BT-474 [4]): 36 nM
microsomal CLint at 1 µM [5]: 22 µL/min/mg
IC50 [6]: 31 nM
IC50 [7]: 8.5 nM

CC(C)S(=O)(=O)CC(=O)NCCn1ccc2ncnc(Nc3ccc(Oc4cccc(C(F)(F)F)c4)c(Cl)c3)c21
microsomal CLint at 1 µM [2]: 42 µL/min/mg
GI50 (BT-474 [4]): 48 nM
microsomal CLint at 1 µM [5]: 35 µL/min/mg
IC50 [7]: 11 nM

CC(C)(C)S(=O)(=O)CC(=O)NCCn1ccc2ncnc(Nc3ccc(Oc4cccc(C(F)(F)F)c4)c(Cl)c3)c21
microsomal CLint at 1 µM [2]: 45 µL/min/mg
GI50 (BT-474 [4]): 36 nM
microsomal CLint at 1 µM [5]: 31 µL/min/mg
IC50 [6]: 56 nM
IC50 [7]: 14 nM

CC(C(=O)NCCn1ccc2ncnc(Nc3ccc(Oc4cccc(C(F)(F)F)c4)c(Cl)c3)c21)S(C)(=O)=O (configuration not stated)
microsomal CLint at 1 µM [2]: 30 µL/min/mg
GI50 (BT-474 [4]): 34 nM
microsomal CLint at 1 µM [5]: 33 µL/min/mg
IC50 [6]: 18 nM
IC50 [7]: 7.1 nM
